The results in this text go back to ChEMBL document CHEMBL1148687, “Identification of a novel 4-aminomethylpiperidine class of M3 muscarinic receptor antagonists and structural insight into their M3 selectivity” (J Med Chem, 2006).

The structures appear in SMILES notation.

The target in test [1] is T1, Muscarinic acetylcholine receptor M5 (Homo sapiens, UniProt P08912).
T1 sequence (P08912 whole entry): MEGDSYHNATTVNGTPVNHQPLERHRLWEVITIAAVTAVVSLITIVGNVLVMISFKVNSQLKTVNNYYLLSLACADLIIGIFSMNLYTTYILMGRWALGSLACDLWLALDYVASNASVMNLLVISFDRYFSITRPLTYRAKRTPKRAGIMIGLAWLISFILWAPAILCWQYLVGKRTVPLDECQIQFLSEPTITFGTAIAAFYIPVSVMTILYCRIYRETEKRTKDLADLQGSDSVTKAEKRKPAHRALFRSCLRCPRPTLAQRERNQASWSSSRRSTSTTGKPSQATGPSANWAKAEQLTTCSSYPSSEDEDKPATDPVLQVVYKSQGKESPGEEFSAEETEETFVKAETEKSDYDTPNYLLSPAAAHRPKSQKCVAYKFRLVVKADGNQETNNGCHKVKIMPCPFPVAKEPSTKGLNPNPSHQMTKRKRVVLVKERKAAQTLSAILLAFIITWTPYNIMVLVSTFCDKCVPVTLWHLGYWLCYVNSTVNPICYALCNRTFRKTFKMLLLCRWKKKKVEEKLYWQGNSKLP
As to the kind of experiment: Inhibition of [3H]NMS binding to human cloned M5 receptor expressed in CHO cells. Type of test: cell-based. In outline:
(§1)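 Competition against specific [3H]-NMS binding on membranes of CHO cells expressing cloned human receptor subtypes. Assay buffer 50 mM Tris-HCl, 10 mM MgCl2, 1 mM EDTA, pH 7.4, highest final concentration 10 µM.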

The target in test [2] is T2, Muscarinic acetylcholine receptor M1 (Homo sapiens, UniProt P11229).
T2 sequence (P11229 whole entry): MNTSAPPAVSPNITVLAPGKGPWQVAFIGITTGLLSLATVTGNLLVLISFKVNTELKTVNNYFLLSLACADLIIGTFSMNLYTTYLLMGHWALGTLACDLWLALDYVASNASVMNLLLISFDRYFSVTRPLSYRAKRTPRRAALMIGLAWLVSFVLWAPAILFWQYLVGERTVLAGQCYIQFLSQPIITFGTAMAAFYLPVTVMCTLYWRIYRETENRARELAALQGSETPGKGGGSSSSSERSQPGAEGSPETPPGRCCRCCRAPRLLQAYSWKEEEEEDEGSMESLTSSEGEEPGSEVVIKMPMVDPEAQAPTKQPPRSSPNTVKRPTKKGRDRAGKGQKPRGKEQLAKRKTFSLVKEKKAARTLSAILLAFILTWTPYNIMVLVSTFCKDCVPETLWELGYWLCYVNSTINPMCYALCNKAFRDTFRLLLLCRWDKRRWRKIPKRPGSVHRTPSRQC
As to the kind of experiment: Inhibition of [3H]NMS binding to human cloned M1 receptor expressed in CHO cells. It counts as cell-based. In outline:
as §1

For test [3], the target named is Muscarinic acetylcholine receptor M3 (Rattus norvegicus, UniProt P08483). Kind of test: (§2) Antagonist activity at M3 receptor assessed as inhibition of carbachol-induced contraction of rat trachea. The following applies: read-out: pA2 (converted). It counts as functional. The method in brief:
(§3)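 Contraction of isolated rat trachea evoked by carbachol, antagonist given at several doses. Four experiments per dose, reported as mean ± SEM. Schild regression analysis applied to the data.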

Test [4] concerns the target Muscarinic acetylcholine receptor M3 (Rattus norvegicus) (UniProt P08483). The test is described as §2. Type of test: functional. In outline: as §3
Test [5] deals with T3, Muscarinic acetylcholine receptor M4 (Homo sapiens, UniProt P08173).
T3 sequence (P08173 whole entry): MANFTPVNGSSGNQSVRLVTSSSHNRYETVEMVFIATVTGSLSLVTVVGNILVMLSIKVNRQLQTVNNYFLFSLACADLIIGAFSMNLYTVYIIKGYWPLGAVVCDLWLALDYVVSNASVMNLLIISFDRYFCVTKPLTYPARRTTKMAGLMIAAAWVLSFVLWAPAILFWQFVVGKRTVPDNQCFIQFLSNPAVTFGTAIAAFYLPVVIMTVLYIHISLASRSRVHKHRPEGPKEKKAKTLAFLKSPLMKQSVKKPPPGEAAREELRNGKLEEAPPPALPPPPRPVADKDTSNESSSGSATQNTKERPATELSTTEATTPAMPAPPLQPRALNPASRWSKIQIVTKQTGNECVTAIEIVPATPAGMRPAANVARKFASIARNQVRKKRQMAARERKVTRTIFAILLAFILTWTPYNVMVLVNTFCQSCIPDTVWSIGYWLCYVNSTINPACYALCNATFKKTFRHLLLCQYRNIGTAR
Kind of test: Inhibition of [3H]NMS binding to human cloned M4 receptor expressed in CHO cells. Type of test: cell-based. In outline:
as §1

Test [6] concerns the target T4, Muscarinic acetylcholine receptor M3 (Homo sapiens, UniProt P20309). As to the kind of experiment: Inhibition of [3H]NMS binding to human cloned M3 receptor expressed in CHO cells. Type of test: cell-based. In outline: as §1
Target sequence in this assay (P20309 whole entry): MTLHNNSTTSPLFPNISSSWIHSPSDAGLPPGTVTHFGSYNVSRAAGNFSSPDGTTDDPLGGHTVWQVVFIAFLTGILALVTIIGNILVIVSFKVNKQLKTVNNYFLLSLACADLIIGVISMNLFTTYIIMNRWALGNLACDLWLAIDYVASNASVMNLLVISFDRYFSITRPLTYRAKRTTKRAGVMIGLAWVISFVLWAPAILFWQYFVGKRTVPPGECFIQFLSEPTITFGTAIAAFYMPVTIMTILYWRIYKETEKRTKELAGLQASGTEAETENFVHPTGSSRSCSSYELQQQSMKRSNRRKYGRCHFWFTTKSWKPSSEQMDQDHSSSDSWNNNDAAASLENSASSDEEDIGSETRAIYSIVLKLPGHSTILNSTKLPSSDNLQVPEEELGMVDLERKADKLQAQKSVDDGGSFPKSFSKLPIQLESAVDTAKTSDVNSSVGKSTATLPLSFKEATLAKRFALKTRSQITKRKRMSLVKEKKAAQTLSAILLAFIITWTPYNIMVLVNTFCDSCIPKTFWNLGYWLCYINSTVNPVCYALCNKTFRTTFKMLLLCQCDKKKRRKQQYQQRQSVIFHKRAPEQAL
Test [7] concerns the target T5, Muscarinic acetylcholine receptor M2 (Rattus norvegicus, UniProt P10980).
T5 sequence (P10980 whole entry): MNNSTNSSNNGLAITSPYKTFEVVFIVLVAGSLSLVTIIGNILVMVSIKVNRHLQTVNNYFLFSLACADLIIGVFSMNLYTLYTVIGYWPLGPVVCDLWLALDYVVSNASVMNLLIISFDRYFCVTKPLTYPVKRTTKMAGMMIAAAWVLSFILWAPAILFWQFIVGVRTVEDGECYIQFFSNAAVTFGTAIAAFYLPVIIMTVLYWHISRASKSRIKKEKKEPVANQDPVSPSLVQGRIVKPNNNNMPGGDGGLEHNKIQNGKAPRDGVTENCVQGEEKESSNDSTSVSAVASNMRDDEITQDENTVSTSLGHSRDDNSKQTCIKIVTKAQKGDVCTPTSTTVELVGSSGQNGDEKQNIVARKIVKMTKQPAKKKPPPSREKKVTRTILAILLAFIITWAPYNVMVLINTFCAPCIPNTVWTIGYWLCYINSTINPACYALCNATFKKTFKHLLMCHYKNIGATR
Kind of test: Antagonist activity at M2 receptor assessed as inhibition of carbachol-induced bradycardia in rat atria. It counts as functional. The following applies: read-out: pA2 (converted). The method in brief: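 Isolated rat right atria, bradycardia evoked by carbachol, antagonist given at several doses. Four experiments per dose, reported as mean ± SEM. Potency obtained by Schild regression analysis.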

Test [8] addresses T4, Muscarinic acetylcholine receptor M3. Kind of test: Inhibition of [3H]NMS binding to human cloned M3 receptor expressed in CHO cells at 1 uM. It counts as cell-based.
Target sequence in this assay (P20309 whole entry, looked up): as the sequence (P20309 whole entry) above

Sequence of Muscarinic acetylcholine receptor M3 (Rattus norvegicus) (P08483 whole entry, looked up): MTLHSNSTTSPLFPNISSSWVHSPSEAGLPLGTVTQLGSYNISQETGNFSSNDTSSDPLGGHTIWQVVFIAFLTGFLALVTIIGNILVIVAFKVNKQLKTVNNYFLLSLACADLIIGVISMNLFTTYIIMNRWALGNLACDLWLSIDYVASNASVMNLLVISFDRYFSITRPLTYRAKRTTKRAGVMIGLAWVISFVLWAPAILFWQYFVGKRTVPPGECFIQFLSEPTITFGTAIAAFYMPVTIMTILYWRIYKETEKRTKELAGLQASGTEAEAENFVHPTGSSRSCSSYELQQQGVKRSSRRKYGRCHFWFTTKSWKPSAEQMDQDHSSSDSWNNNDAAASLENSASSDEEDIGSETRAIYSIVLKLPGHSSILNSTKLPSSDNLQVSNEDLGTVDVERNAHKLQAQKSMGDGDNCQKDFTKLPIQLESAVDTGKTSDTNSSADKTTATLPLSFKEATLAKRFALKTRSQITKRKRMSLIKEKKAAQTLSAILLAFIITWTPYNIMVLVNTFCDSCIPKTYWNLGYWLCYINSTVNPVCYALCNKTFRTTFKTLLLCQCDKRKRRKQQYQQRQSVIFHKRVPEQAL
Sequence of Muscarinic acetylcholine receptor M3 (Rattus norvegicus, UniProt P08483) (P08483 whole entry): as the sequence (P08483 whole entry, looked up) above

As for `O=C(NCC1CCNCC1)[C@H]1CCCN1C(=O)[C@@H]1C[C@@H](O)CN1C(=O)CC(c1ccc(F)cc1)(c1ccc(F)cc1)c1ccc(F)cc1`, the inhibition constant Ki in test [1] turned out to be 3500 nM; in test [2], 170 nM; in test [5], 42 nM; in test [6], 0.3 nM. Besides, the results for the Kb in test [3] and in test [7] were 0.224 nM and 204 nM, respectively. For the same compound, the Activity entry in test [4] is “Dose-dependent effect”.
For `O=C(NC[C@H]1CCCNC1)[C@H]1CCCN1C(=O)[C@@H]1CCCN1C(=O)CC(c1ccccc1)(c1ccccc1)c1ccccc1`, the Ki in test [1] is above 5000 nM; in test [2], above 2500 nM; in test [5], above 1700 nM; in test [6], 99 nM. The compound further gave an inhibition in test [8] of 74%.
Consider `CC(C)NC(=O)[C@H]1CCCN1C(=O)[C@@H]1C[C@@H](O)CN1C(=O)CC(c1ccc(F)cc1)(c1ccc(F)cc1)c1ccc(F)cc1`, for which the Ki in test [1] is above 5400 nM; in test [2], 800 nM; in test [5] it was 180 nM; in test [6], 2.4 nM.
For `O=C(NCC1CCN(CC2CCCC2)CC1)[C@H]1CCCN1C(=O)[C@@H]1C[C@@H](O)CN1C(=O)CC(c1ccc(F)cc1)(c1ccc(F)cc1)c1ccc(F)cc1`, the Ki in test [1] was found to be 940 nM; in test [2] it was 71 nM; in test [5], 11 nM; in test [6] it was 0.19 nM.
Consider `O=C(NCC1CCNCC1)[C@H]1CCCN1C(=O)[C@@H]1C[C@@H](O)CN1C(=O)CC(c1ccccc1)(c1ccccc1)c1ccccc1`, for which the Ki was above 5100 nM in test [1], 1800 nM in test [2], 480 nM in test [5] and 4.2 nM in test [6].
With `O=C(NC[C@@H]1CCCNC1)[C@H]1CCCN1C(=O)[C@@H]1C[C@@H](O)CN1C(=O)CC(c1ccccc1)(c1ccccc1)c1ccccc1`, the Ki in test [1] was above 5100 nM; in test [2] it was above 2600 nM; in test [5], 290 nM; in test [6], 3.7 nM.
Take `O=C(NCC1CCN(CC2CC2)CC1)[C@H]1CCCN1C(=O)[C@@H]1C[C@@H](O)CN1C(=O)CC(c1ccc(F)cc1)(c1ccc(F)cc1)c1ccc(F)cc1`: the Ki in test [1] was 1600 nM; in test [2], 65 nM; in test [5] it was 20 nM; in test [6], 0.17 nM.
Turning to `O=C(NC[C@@H]1CCCNC1)[C@H]1CCCN1C(=O)[C@@H]1C[C@@H](O)CN1C(=O)CC(c1ccc(Cl)cc1)(c1ccc(Cl)cc1)c1ccc(Cl)cc1`, the Ki in test [1] is 2700 nM; in test [2], 460 nM; in test [5] it was 120 nM; in test [6], 1.6 nM.
As for `O=C(NCC1CCN(CC2CCC2)CC1)[C@H]1CCCN1C(=O)[C@@H]1C[C@@H](O)CN1C(=O)CC(c1ccc(F)cc1)(c1ccc(F)cc1)c1ccc(F)cc1`, the Ki turned out to be 3100 nM in test [1], 220 nM in test [2], 31 nM in test [5] and 0.53 nM in test [6].
For the compound `CN1CCC(CNC(=O)[C@H]2CCCN2C(=O)[C@@H]2C[C@@H](O)CN2C(=O)CC(c2ccc(F)cc2)(c2ccc(F)cc2)c2ccc(F)cc2)CC1`, the inhibition constant (Ki) in test [1] came to 1600 nM; in test [2], 270 nM; in test [5] it was 41 nM; in test [6], 0.51 nM.
Consider `O=C(NCC1CCNCC1)[C@H]1CCCN1C(=O)[C@@H]1C[C@@H](O)CN1C(=O)CC(c1ccc(Cl)cc1)(c1ccc(Cl)cc1)c1ccc(Cl)cc1`, for which the Ki in test [1] is 2500 nM; in test [2], 93 nM; in test [5] it was 53 nM; in test [6] it was 0.39 nM.
